Consider twelve molecules from ChEMBL document CHEMBL1137471, “Dihydroxypyridopyrazine-1,6-dione HIV-1 integrase inhibitors” (Bioorg Med Chem Lett, 2007).

Series [1] addresses Human immunodeficiency virus type 1 integrase (Human immunodeficiency virus 1, UniProt Q7ZJM1). Put plainly: Inhibition of HIV1 recombinant integrase strand transfer activity. A digest of the protocol: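 Strand transfer by recombinant HIV-1 integrase (0.1 µM) preassembled on immobilized oligonucleotides. Inhibition is relative to a no-inhibitor control run in quadruplicate and averaged, with background subtracted. IC50 given as mean of three experiments with standard deviation.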

Series [2] has as its system Human immunodeficiency virus 1. Description: Antiviral activity against HIV1 3B infected in human MT4 cells assessed as inhibition of replication after 3 days by ELISA. The class given is functional. Particulars: Human immunodeficiency virus 1, 3B, MT4, 72 h; read-out: CIC95. For orientation: In an ELISA, binding on a coated surface is turned into a signal by an enzyme label.

A further series concerns MT4. Description: Cytotoxicity against human MT4 cells upto 20 uM after 24 hrs. The format is cell-based. The settings on record: mt4, 24 h.
The test system of series [3] is Liver microsomes. Description: Protein binding in rat liver microsomes per 60 mins in absence of NADPH. The format is ADME, Microsome. The settings on record: 1 h. The method, boiled down:
(§1)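 [14C]-labelled compound incubated with rat or human liver microsomes, with or without NADPH. Irreversibly bound radioactivity expressed as pmol equiv/mg/60 min.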
A general note: Microsomes from liver hold many membrane-bound enzymes, among them those of drug oxidation.

The subject of series [4] is Plasma. Description: Protein binding in rat plasma after 6 hrs. The class given is ADME, cell-free. The method, boiled down: (§2)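 [14C]-labelled compound given to rats in vivo. Irreversibly bound radioactivity measured in plasma and liver at 2, 6 and 24 h, expressed as pmol equiv/mg protein.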
In series [5] the test system is Liver microsomes. Put plainly: Protein binding in rat liver microsomes per 60 mins in presence of NADPH. The format is ADME, Microsome. The settings on record: 1 h. A digest of the protocol:
as §1

Series [6] has as its system Liver microsomes. Description: Protein binding in human liver microsomes per 60 mins in absence of NADPH. Particulars: 1 h. The class given is ADME, Microsome. A digest of the protocol:
as §1

The subject of series [7] is Liver. Description: Protein binding in rat liver after 2 hrs. The format is ADME, tissue-based. The method, boiled down: as §2
Series [8] relates to Liver. Put plainly: Protein binding in rat liver after 6 hrs. The format is ADME, tissue-based. A digest of the protocol: as §2
For series [9], the system named is Liver. Description: Protein binding in rat liver after 24 hrs. The class given is ADME, tissue-based. The method, boiled down:
as §2

Series [10] concerns Plasma. Put plainly: Protein binding in rat plasma after 2 hrs. The format is ADME, cell-free. A digest of the protocol:
as §2

The subject of series [11] is Liver microsomes. Put plainly: Protein binding in human liver microsomes per 60 mins in presence of NADPH. The settings on record: 1 h. The class given is ADME, Microsome. A digest of the protocol: as §1
The subject of series [12] is Plasma. Description: Protein binding in rat plasma after 24 hrs. The format is ADME, cell-free. The method, boiled down: as §2
A further series is filed under the species Rattus norvegicus. Put plainly: Plasma concentration in rat after 2 to 24 hrs. Particulars: in vivo. The class given is ADME, organism-based. A digest of the protocol: (§3)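 Rats dosed orally at 10 mg/kg as a solution in 1% aqueous methylcellulose. Plasma sampled through 24 h.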
Series [13] is described as follows: Bioavailability in rat at 10 mg/kg, po. The class given is ADME, organism-based. The settings on record: in vivo. The method, boiled down: as §3

Sequence of Human immunodeficiency virus type 1 integrase (Q7ZJM1 whole entry): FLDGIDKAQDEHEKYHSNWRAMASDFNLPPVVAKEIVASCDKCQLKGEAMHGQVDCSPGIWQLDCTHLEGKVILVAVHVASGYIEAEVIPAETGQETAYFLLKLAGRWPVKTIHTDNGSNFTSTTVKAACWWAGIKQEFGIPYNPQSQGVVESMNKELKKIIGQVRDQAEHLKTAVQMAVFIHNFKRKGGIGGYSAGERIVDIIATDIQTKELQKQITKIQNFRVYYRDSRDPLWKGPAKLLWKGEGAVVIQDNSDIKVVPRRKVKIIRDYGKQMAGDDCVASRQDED

The term IC50 denotes the concentration needed to halve the response being measured. Consider `O=C1c2c(O)c(O)cc(=O)n2CCCN1Cc1ccc(F)cc1`, for which the IC50 in series [1] came to 1040 nM.
In the case of `O=C1c2c(O)c(O)cc(=O)n2CCN1Cc1ccccc1`, the IC95 in [2] came out at 2500 nM. Besides, the Activity entry in the series on MT4 is given as “Non-toxic”. The IC50 in [1] was 230 nM.
As to `O=C1c2[14c](O)[14c](O)cc(=O)n2CCN1Cc1ccc(F)cc1`, the Activity with Liver microsomes [3] amounted to 24.7 pmolequiv/mg; with Liver microsomes [5], 24.2 pmolequiv/mg; in the series on Liver microsomes [6], 15.2 pmolequiv/mg; in the series on Liver microsomes [11] it was 19.6 pmolequiv/mg. Also, the PPB in the series on Plasma [4], with Liver [7], in the series with Liver [8], with Liver [9], with Plasma [10] and in the series with Plasma [12] was under 5 pmolequiv/mg throughout.
As usually defined, the bioavailability is the share of a dose that reaches the circulation, judged against a reference dose that is usually intravenous. Take `O=C1c2c(O)c(O)cc(=O)n2CCN1Cc1ccc(F)cc1`: the IC95 in [2] was determined as 310 nM. In addition, in the series with MT4, the Activity entry is given as “Non-toxic”. In the series listed under Rattus norvegicus, this molecule had a concentration of 500 nM. Moreover, the IC50 in series [1] amounted to 100 nM. The bioavailability in series [13] was determined as 69%.
As for `O=c1c2c(O)c(O)cc(=O)n2ccn1Cc1ccc(F)cc1`, the IC50 in series [1] amounted to 40 nM.
Consider `O=C1c2c(O)c(O)cc(=O)n2CCN1Cc1cccc(Cl)c1`, for which the IC95 in series [2] stood at 500 nM. In the series on MT4, the Activity result is on record as “Non-toxic”. Moreover, the IC50 in [1] came to 40 nM.
The matching figures for `O=C1c2c(O)c(O)cc(=O)n2CCN1Cc1ccc(F)c(Cl)c1`: 250 nM, “Non-toxic” and 40 nM.
Consider `N#Cc1c(O)c(O)c2n(c1=O)CCN(Cc1ccc(F)cc1)C2=O`, for which the IC95 in series [2] is over 1000 nM. For the same molecule, the Activity result with MT4 is “Non-toxic”. The IC50 in series [1] amounted to 20 nM.
For `O=C1c2c(O)c(O)c(I)c(=O)n2CCN1Cc1ccc(F)cc1` the same measures were over 1000 nM, “Non-toxic” and 20 nM.
Consider `O=C1c2c(O)c(O)cc(=O)n2CCN1Cc1ccccc1Cl`, for which the IC95 in [2] was over 1000 nM. In addition, in the series with MT4, the Activity result is listed as “Non-toxic”. In addition, in series [1], the IC50 came out at 370 nM.
As for `O=C1c2c(O)c(O)cc(=O)n2CCN1Cc1ccc(Cl)cc1`, the IC95 in series [2] was determined as 1000 nM. Also, the Activity entry with MT4 was “Non-toxic”. For the same molecule, the IC50 in series [1] stood at 380 nM.
`O=C1c2c(O)c(O)c(Br)c(=O)n2CCN1Cc1ccc(F)cc1`: the IC95 in series [2] was determined as 1000 nM. Besides, the Activity result in the series on MT4 was “Non-toxic”. The IC50 in [1] amounted to 30 nM.
